Screening data (PubChem BioAssay)
CCR6 antag: CCR6 receptor antagonists, primary screen, cell-based, CHO-K1, luminescence, beta-arrestin, uHTS; inhibition, % at 20 µM; AID 493098, 2011; CHO-K1 CCR6 PathHunter beta-arrestin, CCL20-stimulated; C-C chemokine receptor type 6 (Homo sapiens), P51684; hit rate 0.49% among 340,000;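 active = compounds whose inhibition of the agonist-driven luminescence signal at 20 µM reaches about 50%, limit read from the data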;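 note: cells stimulated with CCL20 at 14 nM final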
APJ agonist: agonists of human apelin receptor APJ, primary screen, CHO-K1 cells, PathHunter beta-arrestin, luminescence | P35414 | 0% DMSO wells, 100% apelin | activation, % at 20 µM | hit rate 0.11% among 330,000 | AID 2520, 2010;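 active = activation more than six SD over the plate average, tested at 20 µM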
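Assay system – PathHunter CHO-K1 APJ (AGTRL-1) beta-arrestin reporter cells · Compound – one dose, 20 µM compound, 1% DMSO · Timing – compound 90 min 25 °C, reagent 1 h · Measured by – luminescence from split beta-galactosidase complementation, Galacton Star/Emerald II substrate · Measure – beta-arrestin recruitment to APJ as agonist activity, luminescent signal · Benchmarks – DMSO vs Apelin-13 10 nM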
EBI2 block: EBI2 receptor antagonists, beta-arrestin recruitment, primary screen, cell-based, luminescence, 7a,25-OHC stimulation, uHTS; inhibition, % at 5 µM; 7a,25-OHC stimulated; AID 651636, 2012; hit rate 0.81% among 360,000; in the data active = inhibition above about 38%;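 note: enzyme fragment complementation signal reports receptor beta-arrestin coupling in cells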
Target sequence (P32249 whole entry, looked up, the tested form may be a part): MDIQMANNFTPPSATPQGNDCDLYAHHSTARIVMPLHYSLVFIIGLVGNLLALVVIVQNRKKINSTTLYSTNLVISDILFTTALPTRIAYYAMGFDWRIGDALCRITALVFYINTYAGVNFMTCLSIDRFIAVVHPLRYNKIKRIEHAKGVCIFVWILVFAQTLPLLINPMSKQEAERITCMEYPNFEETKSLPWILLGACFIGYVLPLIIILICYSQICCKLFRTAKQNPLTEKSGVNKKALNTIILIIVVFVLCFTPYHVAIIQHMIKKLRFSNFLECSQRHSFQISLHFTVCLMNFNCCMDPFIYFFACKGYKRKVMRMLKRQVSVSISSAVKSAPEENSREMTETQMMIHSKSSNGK
FXN GAA850 act: FXN promoter activators, primary screen, cell-based, luciferase luminescence, HEK293 lucGAA850 | hit rate 0.56% among 360,000 | activation, % at 6 µM | AID 540364, 2011 | HEK293 lucGAA850 FXN promoter luciferase reporter, 24 h; percent of 10 µM SAHA response;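 active = activation above the average of all compounds screened plus 3 SD, cutoff fixed separately per campaign, cut at about 7.5% in these data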
APJ antag: antagonists of human apelin receptor APJ, primary screen, CHO-K1 cells, beta-arrestin complementation, luminescence; P35414; inhibition, % at 20 µM; hit rate 0.32% among 330,000; AID 2521, 2010;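 active = inhibition above about 40% at 20 µM, limit read from the data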;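 note: cells challenged with 10 nM apelin-13 agonist together with compound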
CXCR6 block: CXCR6 receptor inhibitors, primary screen, cell-based, beta-arrestin, luminescence, CHO-K1 PathHunter, 1536-well; inhibition, % at 20 µM; hit rate 0.36% among 360,000; in the data active = inhibition above about 34%, passing the limit was not always enough;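 note: antagonist mode with CXCL16 agonist at 10 nM final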
EBI2 conf: EBI2 antagonist hit retest, beta-arrestin, confirmation, cell-based, single concentration, luminescence, 7a,25-OHC stimulation. inhibition, % at 5 µM. AID 651997, 2013. hit rate 29% among 2,400. 7a,25-OHC antagonism. shares compounds with EBI2 block;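 active = inhibition of at least 50%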
EBI2 ag: EBI2 agonist activity of antagonist hits, confirmation, counter-screen for EBI2 antagonist project, cell-based, single concentration, agonist mode, luminescence | shares compounds with EBI2 block | EBI2-expressing cells, 60 min; 0% vehicle, 100% 7α,25-dihydroxycholesterol control | activation, % at 5 µM | 2,400 tested, under 10 active | AID 652000, 2013;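 active = activation of at least 50%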
bGal counter: E. coli beta-galactosidase enzyme inhibition, confirmation, counter-screen for EBI2 antagonist project, biochemical, luminescence, single concentration. shares compounds with EBI2 block. purified beta-galactosidase, luminescent Galacton Star, 15 min. inhibition, % at 5 µM. hit rate 1% among 2,400. AID 652176, 2013;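 active = replicate-average signal at least 3 plate SD below neutral wells, shown as high inhibition, flagging enzyme-inhibiting false positives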;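 note: higher means stronger loss of beta-gal luminescence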
Large screens that a line does not name were inactive (follow-up assays come after a bar, where shown). An excerpt weighted towards active compounds, which were near 2% of everything screened.

CS(=O)(=O)c1nc(-c2ccccc2)cc(-c2ccccc2)c1C#N	EBI2 block 56.3 | EBI2 conf 55.4 | EBI2 ag inactive | bGal counter inactive
Cc1cc(Cl)ccc1Oc1ncc(-c2ccc(Cl)cc2)cn1	EBI2 block 59.5 | EBI2 conf inactive | EBI2 ag inactive | bGal counter inactive
CC(C)(C)c1ccc2c(c1)N(CC(=O)N1CCCC1)C(=O)CO2	none
COc1cc(C(=O)NCCOc2ccc(Cl)cc2)ccc1OCc1c(C)noc1C	EBI2 block 72 | EBI2 conf 56 | EBI2 ag inactive | bGal counter inactive
Cc1cc(OCCCC(=O)Nc2cccc(-n3cnnn3)c2)ccc1Cl	none
Clc1ccc(-c2cnc(Oc3ccccc3)nc2)cc1	EBI2 block 72.9 | EBI2 conf inactive | EBI2 ag inactive | bGal counter inactive
COc1ccc([C@H]2CC(=O)C=C(c3ccc(OC)c(OC)c3)C2)cc1	EBI2 block 46.0 | EBI2 conf inactive | EBI2 ag inactive | bGal counter inactive
COc1cc2nc(CN3CCN(S(=O)(=O)c4ccc(C)c(C)c4)CC3)[nH]c(=O)c2cc1OC	EBI2 block 47 | EBI2 conf inactive | EBI2 ag inactive | bGal counter inactive
COc1cccc(NC(=S)NC(=O)c2cncc(Br)c2)c1	none
COc1cc2nc(C3CCC3)nc(N3CCN(c4ccccc4OC)CC3)c2cc1OC	EBI2 block 46 | EBI2 conf inactive | EBI2 ag inactive | bGal counter inactive
CN(C)CCCN(C(=O)CCSc1ccccc1)c1nc2cc3c(cc2s1)OCO3	none
O=C(O)CC/C(=N/NC(=O)c1ccc(-c2ccccc2)cc1)c1ccccc1	none
O=Cc1cn(-c2ccccc2)nc1-c1ccccc1	none
CCCCOc1ccc(C(=O)N(CC)CC(=O)NCc2cccs2)cc1	none
O=C(Nc1nc(-c2cccs2)cs1)c1cccc(S(=O)(=O)N2CCCCCC2)c1	none
CCOc1cc(S(=O)(=O)N2CCC(Cc3ccccc3)CC2)c(OCC)cc1-n1cnnn1	EBI2 block 45 | EBI2 conf inactive | EBI2 ag inactive | bGal counter inactive
N#Cc1nc(Cc2cccc3ccccc23)oc1NCc1ccc(F)cc1	EBI2 block 45.4 | EBI2 conf inactive | EBI2 ag inactive | bGal counter inactive
O=C(COc1ccc([N+](=O)[O-])cc1)N1CCN(c2nnc(-c3ccccc3)c3ccccc23)CC1	EBI2 block 68.1 | EBI2 conf inactive | EBI2 ag inactive | bGal counter inactive
O=C(NCCc1ccccc1)c1cccs1	none
O=C(/C=C/c1ccccc1)NCCSCc1ccc(Cl)cc1	EBI2 block 52 | EBI2 conf inactive | EBI2 ag inactive | bGal counter inactive
O=C(Nc1nncs1)c1cc2c(s1)CCC2	none
CC1=C(c2ccc(C)cc2)S(=O)(=O)N(CC(=O)O)C1=O	none
CN(Cc1ccccc1)C(=O)c1ccc(NC(=O)C2CCN(C(=O)OC(C)(C)C)CC2)cc1	none
COC(=O)c1[nH]c2cc(OC)ccc2c1NC(=O)CN1CCN(c2cccc(C)c2)C(C)C1 (centres undefined)	EBI2 block 73 | EBI2 conf 70 | EBI2 ag inactive | bGal counter inactive
O=C(/C=C/c1cccs1)N1CCC2(CC1)Oc1ccc(Cl)cc1C(=O)C21CC(c2ccccc2)=NO1 (centres undefined)	EBI2 block 61.0 | EBI2 conf inactive | EBI2 ag inactive | bGal counter inactive
CCN(CC)CCCNC(=O)CNC(=O)c1nn(-c2ccc(OC)cc2OC)c(=O)c2ccccc12	none (no result: CCR6 antag, APJ agonist, APJ antag)
Cc1ccccc1NS(=O)(=O)c1ccc(C(=O)N2CCN(S(=O)(=O)c3ccccc3)CC2)cc1	none
CN(C)CCN=Cc1c(O)n(-c2ccc(S(=O)(=O)N3CCOCC3)cc2)c(=O)c2ccccc12	none
CC1CC(C)CN(c2ncc3c(n2)CC(c2ccc(Cl)cc2)CC3=O)C1 (centres undefined)	EBI2 block 57 | EBI2 conf inactive | EBI2 ag inactive | bGal counter inactive
CN1CCC(N(C)S(=O)(=O)c2ccc(NC(=O)COc3ccc(Cl)cc3)cc2)CC1	EBI2 block 54 | EBI2 conf inactive | EBI2 ag inactive | bGal counter inactive
COc1ccc(C2=CC(=O)CC(c3ccc(F)cc3)C2)cc1 (centres undefined)	none
COc1ccc(CCNC(=O)/C(C#N)=C/c2cccc(OCc3ccccc3)c2)cc1OC	EBI2 block 53 | EBI2 conf inactive | EBI2 ag inactive | bGal counter inactive
Cc1cc(-c2n[nH]c(=S)n2/N=C/C(Cl)=C/c2ccccc2)n[nH]1	none
CCOC(=O)N1CCN(C(=O)COc2ccc3ccccc3c2Br)CC1	EBI2 block 51.6 | EBI2 conf inactive | EBI2 ag inactive | bGal counter inactive
COc1ccc(N2CCN(C(=O)c3cc(=O)c4cc(C)c(C)cc4o3)CC2)cc1	EBI2 block 92 | EBI2 conf 87 | EBI2 ag inactive | bGal counter inactive
O=C(Nc1ccc2ccccc2n1)c1ccccc1	none
